{"source": "paper PMC11542726", "about": "(Methods in enzymology, 2024)", "key": {"[1]": {"system": "Crk SH2", "experiment": "FP competition assay: unlabeled peptides vs FAM-DVpYDVPP", "format": "binding, mouse Crk protein 1 – 118 identical to human CRK protein", "settings": "4 nM FAM-labeled phosphorylated peptide, 150 nM Crk SH2, unlabeled competitor peptides; data not shown", "summary_of_the_method": "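Polarization is read as mP values. For each unlabeled peptide, the concentration giving 50% displacement of the FAM probe is obtained by non-linear regression.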"}, "[2]": {"system": "Crk SH2", "experiment": "Differential scanning fluorimetry", "format": "binding, mouse Crk protein 1 – 118 identical to human CRK protein", "settings": "10 μM Crk SH2, 10X SYPRO Orange, peptides 0-300 μM, 50 mM HEPES, pH 7.5, 150 mM NaCl; 25 to 95°C at 0.2°C/s; Figure 6B", "summary_of_the_method": "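Before dye addition, Crk SH2 (10 μM final) is preincubated with peptides, dispensed from DMSO or buffer, for 30 min at room temperature. SYPRO Orange is then added and samples are melted. Tm is taken from the fluorescence curve or its first derivative as the half-unfolded point. ΔTm is the change in Tm on ligand binding. A DMSO series of 0–2% was also run.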"}, "[3]": {"system": "Crk SH2", "experiment": "Fluorescence polarization", "format": "mouse Crk protein 1 – 118 identical to human CRK protein", "settings": "direct binding; various concentrations of FAM-conjugated peptides titrated into 4 nM Crk SH2, 20 mM HEPES pH 7.5, 0.025% Triton X-100; 384-well, 480-nm excitation, 535-nm emission; repeated at least three times; Figure 6A"}, "[4]": {"system": "Crk SH2 vs CrkL SH2", "experiment": "Comparison of affinity of FAM-DVpYDVPP for Crk SH2 vs CrkL SH2", "format": "binding, mouse", "settings": "comparison in words; assay and values not given"}}, "note": "“Also recorded” adds a separate entry of the source."}
{"substance": "DVFDVPP-OH", "values": [{"measurement": "Competition of binding of Crk SH2 with FAM-DVpYDVPP", "setting": "[1]", "value": "much less significantly"}]}
{"substance": "DVYDVPP", "values": [{"measurement": "Shift of thermal unfolding curve / Tm", "setting": "[2]", "value": "no significant shift in Tm was observed; also recorded: no significant binding"}, {"measurement": "Competition of binding of Crk SH2 with FAM-DVpYDVPP", "setting": "[1]", "value": "much less significantly"}]}
{"substance": "DVpYDVPP-OH", "values": [{"measurement": "Shift of thermal unfolding curve / Tm", "setting": "[2]", "value": "shift to the right; also recorded: unfolding curves shifted"}, {"measurement": "Competition of binding of Crk SH2 with FAM-DVpYDVPP", "setting": "[1]", "value": "effectively competed out"}]}
{"substance": "FAM-DVYDVPP", "values": [{"measurement": "Increase in FP / polarization (mP)", "setting": "[3]", "value": "no significant increase in FP is observed; also recorded: No polarization is detected"}]}
{"substance": "FAM-DVpYDVPP", "values": [{"measurement": "Increase in FP / polarization (mP)", "setting": "[3]", "value": "a significant increase in FP is measured"}, {"measurement": "Relative affinity, Crk SH2 vs CrkL SH2", "setting": "[4]", "value": "Crk SH2 showed a higher affinity"}]}
